# Where “and” joins values, the source holds several entries; their conditions need not be identical. Equal entries are not always repeated. Where two headings read alike, the source gives them in different places.
# Tests used:
# Sprague Dawley rat = settings: female Sprague Dawley rats; ref http://ntp.niehs.nih.gov/; cited from earlier work
# LacI gene [1] = assay: LacI gene sequencing, type of mutations; assay type: in vivo, F344 BigBlue rats; settings: female liver; for Deletions, distinct mutations / Insertions, distinct mutations / Transitions, distinct mutations / Transversions, distinct mutations: number; for frameshift mutations (deletions and insertions), % of all mutations: solvent controls 18%
# [2] = Body weight gain during the study period; assay type: in vivo, F344 BigBlue rats; settings: for effect on weight gain compared to control: either gender; for reduction of weight gain during the treatment period: versus control
# LacI gene [3] = assay: BigBlue lacI mutant and mutation frequency analysis, female liver; assay type: in vivo, F344 BigBlue rats; settings: for Mutants per 10^6 plaques (mutant frequency): 4 weekly i.p. injections, sacrifice PND75; for Mutation Frequency (MF) ± SE (corrected) / Number of Mutations (corrected): after sequencing; for Number of Mutations (corrected): duplicates and non-mutants excluded
# Method in brief: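 Female F344 BigBlue rats (lacI transgene), 4/group, got i.p. test compound, positive control or corn oil (5 ml/kg) weekly on PND 37, 44, 51, 58 and were killed on PND75. Genomic DNA from 50 mg central liver was lambda-packaged, infected into E. coli and plated in X-gal top agar overnight. Blue plaques were counted, with >100,000 pfu/animal. Mutant frequency = blue plaques/pfu, per 10^6 ± SE.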
# F344 BigBlue rats [4] = assay: Organ weights normalized to body weight; assay type: in vivo; settings: for impact on liver, lung and spleen weights: versus corn oil controls
# Method in brief: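 Rats of both genders, 4/group, were given 4 weekly i.p. doses in corn oil and killed on PND75 by CO2 then cervical dislocation. Liver and other organs were excised and weighed, and weights were expressed as g per 100 g body weight. ANOVA used treatment, gender and their interaction.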
# liver mRNA = assay: Gene expression analysis of female liver RNA; assay type: in vivo, F344 BigBlue rats; settings: for number of unique genes significantly changed: p < 0.0001 and fold change > 5 versus corn oil control, pooled RNA
# F344 BigBlue rats [5] = assay: Histological analysis of spleen, lung and liver; assay type: in vivo; settings: animal 1 – 4
# Method in brief: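 In both genders, frozen tissue sampled at PND75 sacrifice (4 weekly i.p. doses, 4 rats/group) was cut into four-micron sections. Sections were stained with hematoxylin/eosin and examined by light microscopy for histological anomalies in each animal.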
# LacI = settings: ref Lehmann et al. 2007, cited from earlier work; for frameshift mutations, % of mutations: male livers, control 19%
# F344 BigBlue rats [6] = settings: Male; animal 1 – 4; previously reported; ref Lehmann et al. 2007; Maddox et al. 2008; cited from earlier work
# [7] = ref Li et al. 1997; cited from earlier work
# [8] = ref Espandiari et al. 2004; cited from earlier work
# [9] = versus corn oil control, up-regulated
smiles,measurement,setting,value
"Clc1ccc(-c2cc(Cl)c(Cl)c(Cl)c2)cc1Cl [PCB 126, 3,3′,4,4′,5-pentachlorobiphenyl]",carcinogenicity in chronic carcinogenicity studies,Sprague Dawley rat,clear evidence
"Clc1ccc(-c2cc(Cl)c(Cl)cc2Cl)cc1Cl [PCB 118, 2,3′,4,4′,5-pentachloro-biphenyl]",carcinogenicity in chronic carcinogenicity studies,Sprague Dawley rat,clear evidence
"Clc1ccc(-c2ccccc2)cc1 [PCB3, 4-chlorobiphenyl]","Deletions, % of total",LacI gene [1],7%
same,"Insertions, % of total",LacI gene [1],20%
same,Total Mutations,LacI gene [1],15
same,"Transitions, % of total",LacI gene [1],53%
same,"Transversions, % of total",LacI gene [1],20%
same,"Deletions, distinct mutations",LacI gene [1],1
same,"Insertions, distinct mutations",LacI gene [1],3
same,"Transitions, distinct mutations",LacI gene [1],8
same,"Transversions, distinct mutations",LacI gene [1],3
same,Weight Gain (average ± StDev),"[2]; Female, control 80.7 ± 7.42",79.6 ± 4.51 gram
same,Weight Gain (average ± StDev),"[2]; Male, control 159.7 ± 7.63",146.1 ± 7.99 gram
same,effect on weight gain compared to control,[2],Neither PCB3 nor 4′-OH-PCB3 had a significant effect on weight gain in either gender
same,significance of the increase in mutation frequency compared to control,LacI gene [3],neither PCB3 (p=0.429) nor 4′-OH-PCB3 (p=0.581) increased the mutation frequency significantly
same,Mutants per 10^6 plaques (mutant frequency),LacI gene [3],30.3 per 10^6 plaques
same,Mutation Frequency (MF) ± SE (corrected),LacI gene [3],30.3 ± 17.9 per 10^6 pfu
same,Number of Mutations (corrected),LacI gene [3],15
same,"impact on liver, lung and spleen weights",F344 BigBlue rats [4],no statistically significant impact
same,number of unique genes significantly changed,liver mRNA,86
same,CYP mRNA in the liver,liver mRNA; versus corn oil control,No CYP mRNA increase
same,Jun expression change,"liver mRNA; versus corn oil control, up",55.9 fold
same,avpr1a (arginine vasopressin receptor 1A) expression change,"liver mRNA; versus corn oil control, up",7.3 fold
same,cfdp1 (craniofacial development protein 1) expression change,"liver mRNA; versus corn oil control, up",6.2 fold
same,cps1 (carbamoyl-phosphate synthetase 1) expression change,"liver mRNA; versus corn oil control, up",6.7 fold
same,hmox1 (heme oxygenase 1) expression change,"liver mRNA; versus corn oil control, up",5.8 fold
same,kdr (kinase insert domain protein receptor) expression change,"liver mRNA; versus corn oil control, up",5.5 fold
same,lrrc59 (leucine rich repeat containing 59) expression change,"liver mRNA; versus corn oil control, up",33.1 fold
same,mbd2 (Methyl-CpG-binding protein) expression change,"liver mRNA; versus corn oil control, up",6.9 fold
same,mrpl23 (mitochondrial ribosomal protein L23) expression change,"liver mRNA; versus corn oil control, up",223.3 fold
same,sult1b1 (sulfotransforase 1b1) expression change,liver mRNA; [9],~7 fold
same,"Organ Pathology, LIVER",F344 BigBlue rats [5]; Female,all female PCB3 livers had acidophilic bodies and two animals also showed patchy hepatocellular necrosis and 1 + 2: Scattered acidophilic bodies 3: Centrilobular acidophilic bodies and patchy hepatocellular necrosis. 4: Centrilobular acidophilic bodies and patchy hepatocellular necrosis.
same,"Organ Pathology, LUNG",F344 BigBlue rats [5]; Female,1: Focal acute inflammation 2: Minimal acute inflammation with areas of atelectasis 3: Minimal acute inflammation 4: Patchy bronchopneumonia with early ARDS. Perivascular lymphocytes increased.
same,"Organ Pathology, SPLEEN",F344 BigBlue rats [5]; Female,No abnormality
same,"Organ Pathology, SPLEEN",F344 BigBlue rats [5]; Male,No abnormality
"Cc1ccc2cc3c(ccc4ccccc43)c3c2c1CC3 [3-MC, 3-Methylcholanthrene, reference compound]","Deletions, % of total",LacI gene [1],18%
same,"Insertions, % of total",LacI gene [1],14%
same,Total Mutations,LacI gene [1],28
same,"Transitions, % of total",LacI gene [1],32%
same,"Transversions, % of total",LacI gene [1],36%
same,"frameshift mutations (deletions and insertions) observed, number",LacI gene [1]; expected 5 from solvent control proportions,9
same,"Deletions, distinct mutations",LacI gene [1],5
same,"Insertions, distinct mutations",LacI gene [1],4
same,"Transitions, distinct mutations",LacI gene [1],9
same,"Transversions, distinct mutations",LacI gene [1],10
same,"frameshift mutations (deletions and insertions), % of all mutations",LacI gene [1],32%
same,Weight Gain (average ± StDev),"[2]; Female, control 80.7 ± 7.42",61.8 ± 7.78 ^# gram
same,Weight Gain (average ± StDev),"[2]; Male, control 159.7 ± 7.63",90.4 ± 25.6 gram
same,reduction of weight gain during the treatment period,[2]; females,23%
same,reduction of weight gain during the treatment period,[2]; males,43%
same,significance of the increase in mutation frequency compared to control,LacI gene [3],failed marginally to reach statistical significance
same,Mutants per 10^6 plaques (mutant frequency),LacI gene [3],48.4 per 10^6 plaques
same,Mutation Frequency (MF) ± SE (corrected),LacI gene [3],43.5 per 10^6 pfu and 43.5 ± 14.8 per 10^6 pfu
same,Number of Mutations (corrected),LacI gene [3],28
same,"frameshift mutations, % of mutations",LacI,27%
same,increase in mutation frequency,"LacI; male rodents, liver",about 5 fold
same,increase in liver mass compared to corn oil controls,F344 BigBlue rats [4]; female rats,over 30%
same,increase in lung mass compared to corn oil controls,F344 BigBlue rats [4]; female rats,over 30%
same,increase in spleen mass compared to corn oil controls,F344 BigBlue rats [4]; female rats,over 30%
same,liver weight relative to body weight compared to corn oil treated rats,F344 BigBlue rats [4]; female rats,nearly doubled in weight per grams of body weight
same,relative lung weight,F344 BigBlue rats [4]; female rats,more than doubling of the relative lung weight
same,"spleen, thymus and adrenal gland weights relative to controls",F344 BigBlue rats [4]; females,increased spleen weights and decreased the thymus and adrenal gland weights
same,number of unique genes significantly changed,liver mRNA,Seventyfive
same,calca (calcitonin/calcitonin-related polypeptide a) expression,liver mRNA; versus corn oil control,up regulated
same,csda (cold shock domain protein A) expression,liver mRNA; versus corn oil control,up regulated
same,trib3 (tribbles homolog 3) expression,liver mRNA; versus corn oil control,up regulated
same,CYP1A2 gene expression increase,"liver mRNA; versus corn oil control, up",58 fold
same,UGT1A2 gene expression increase,"liver mRNA; versus corn oil control, up",13 fold
same,akr7a3 (aldo-keto reductases 7a3) expression change,"liver mRNA; versus corn oil control, up",16 fold
same,bcl10 (B-cell CLL/lymphoma 10) expression change,"liver mRNA; versus corn oil control, up",16.3 fold
same,ephx1 (epoxide hydrolase 1) expression change,"liver mRNA; versus corn oil control, up",9.9 fold
same,gdnf (glial cell derived neurotrophic factor) expression change,"liver mRNA; versus corn oil control, up",6.0 fold
same,glrx1 (glutaredoxin 1) expression change,"liver mRNA; versus corn oil control, up",10.2 fold
same,hmox1 (heme oxygenase 1) expression change,"liver mRNA; versus corn oil control, up",16.3 fold
same,mgst2 (microsomal glutathione S-transferase 2) expression change,"liver mRNA; versus corn oil control, up",7.9 fold
same,ptgs1 (prostaglandin-endoperoxide synthase 1) expression change,"liver mRNA; versus corn oil control, up",27.8 fold
same,smarcb1 expression change,"liver mRNA; versus corn oil control, up",8.5 fold
same,"Organ Pathology, LIVER",F344 BigBlue rats [6],"centrilobular necrosis, in some cases severe, was the dominat finding"
same,"Organ Pathology, LUNG",F344 BigBlue rats [6],1: No abnormality 2 + 3: Focal perivascular lymphocytes. 4: Focal perivascular lymphocytes with increased intra-alveolar macrophages.
same,persistence in the liver,[7],2 weeks
same,"Organ Pathology, LIVER",F344 BigBlue rats [5]; Female,"only scattered foci of necrosis, prominent Kupffer cells and focal perilobular lymphocytes in two of the four animals"
same,"Organ Pathology, LUNG",F344 BigBlue rats [5]; Female,1: Bronchopneumonia with what looks like early ARDS. Pulmonary edema 2: Bronchopneumonia with what looks like early ARDS more so than #1. Pulmonary edema. 3: Focal acute inflammation with increased intra-alveolar macrophages 4: No abnormality.
same,"Organ Pathology, SPLEEN",F344 BigBlue rats [5]; Female,No abnormality
same,"Organ Pathology, SPLEEN",F344 BigBlue rats [5]; Male,No abnormality
Oc1ccc(-c2ccc(Cl)cc2)cc1 [4′-OH-PCB3],"Deletions, % of total",LacI gene [1],12%
same,"Insertions, % of total",LacI gene [1],24%
same,"Transitions, % of total",LacI gene [1],35%
same,"Transversions, % of total",LacI gene [1],29%
same,"Deletions, distinct mutations",LacI gene [1],2
same,"Insertions, distinct mutations",LacI gene [1],4
same,"Transitions, distinct mutations",LacI gene [1],6
same,"Transversions, distinct mutations",LacI gene [1],5
same,"frameshift mutations (deletions and insertions), % of all mutations",LacI gene [1],36%
same,Weight Gain (average ± StDev),"[2]; Female, control 80.7 ± 7.42",85.3 ± 4.13 gram
same,Weight Gain (average ± StDev),"[2]; Male, control 159.7 ± 7.63",129.6 ± 17.50 gram
same,effect on weight gain compared to control,[2],Neither PCB3 nor 4′-OH-PCB3 had a significant effect on weight gain in either gender
same,significance of the increase in mutation frequency compared to control,LacI gene [3],neither PCB3 (p=0.429) nor 4′-OH-PCB3 (p=0.581) increased the mutation frequency significantly
same,Mutants per 10^6 plaques (mutant frequency),LacI gene [3],27.3 per 10^6 plaques
same,Mutation Frequency (MF) ± SE (corrected),LacI gene [3],27.2 ± 6.6 per 10^6 pfu
same,Number of Mutations (corrected),LacI gene [3],19
same,"frameshift mutations, % of mutations",LacI,22%
same,"impact on liver, lung and spleen weights",F344 BigBlue rats [4],no statistically significant impact
same,number of unique genes significantly changed,liver mRNA,157
same,cul1 (cullin 1) expression change,"liver mRNA; versus corn oil control, down",36.3 fold
same,ei24 (etoposide induced 2.4 mRNA) expression change,"liver mRNA; versus corn oil control, down",28.1 fold
same,cyp2b2 expression change,"liver mRNA; versus corn oil control, down-regulated",~19 fold
same,aqp2 (aquaporin 2) expression change,"liver mRNA; versus corn oil control, up",6.6 fold
same,bnip3l (BCL2/adenovirus E1B interacting protein 3-like) expression change,"liver mRNA; versus corn oil control, up",5.8 fold
same,kdr (kinase insert domain protein receptor) expression change,"liver mRNA; versus corn oil control, up",6.4 fold
same,sh3glb1 (SH3-domain GRB2-like endophilin B1) expression change,"liver mRNA; versus corn oil control, up",6.3 fold
same,stat1 (signal transducer and activator of transcription 1) expression change,"liver mRNA; versus corn oil control, up",10.6 fold
same,syvn1 (synovial apoptosis inhibitor 1) expression change,"liver mRNA; versus corn oil control, up",26.7 fold
same,Cyp2j4 expression change,liver mRNA; [9],8.8 fold
same,sult1b1 (sulfotransforase 1b1) expression change,liver mRNA; [9],~7 fold
same,result in the modified Solt-Farber Initiation Protocol,[8],positive
same,"Organ Pathology, LIVER",F344 BigBlue rats [6],"all four male 4′-OH-PCB3 livers showed dilated sinosoids and 1: dilated sinusoids, rare acidophil body. No obvious inflammation. 2, 3, and 4: dilated sinusoids,. Focal lymphocyte cluster with rare acidophil body. Minimal portal tract inflammation."
same,"Organ Pathology, LUNG",F344 BigBlue rats [6],1 + 2: No abnormality. 3 + 4: Minimal perivascular lymphocytes.
same,"Organ Pathology, LIVER",F344 BigBlue rats [5]; Female,"rare acidophilic bodies, but 3 of 4 animals had patchy hepatocellular necrosis and chronic inflammation and 1: Rare acidophilic bodies with patchy hepatocellular necrosis and chronic inflammation. 2 + 3: Rare acidophilic bodies with patchy hepatocellular necrosis and chronic inflammation. 4: Scattered acidophilic bodies with dilated sinusoids."
same,"Organ Pathology, LUNG",F344 BigBlue rats [5]; Female,1: Minimal acute inflammation 2: Almost normal with focal perivascular lymphocytes. 3: No abnormality. 4: Patchy bronchopneumonia with early ARDS. Perivascular lymphocytes increased
same,"Organ Pathology, SPLEEN",F344 BigBlue rats [5]; Female,1 – 4: Reduced mantle
same,"Organ Pathology, SPLEEN",F344 BigBlue rats [5]; Male,1: No abnormality 2 + 3: Reduced mantle with focally increased neutrophils. 4: Reduced mantle with focally increased neutrophils with red pulp congestion.

# Source: PMC2949545 (Environment international, 2010)
